Assay [1] concerns the target T1, Amine oxidase [flavin-containing] A (Bos taurus, UniProt P21398).
T1 sequence (P21398 whole entry): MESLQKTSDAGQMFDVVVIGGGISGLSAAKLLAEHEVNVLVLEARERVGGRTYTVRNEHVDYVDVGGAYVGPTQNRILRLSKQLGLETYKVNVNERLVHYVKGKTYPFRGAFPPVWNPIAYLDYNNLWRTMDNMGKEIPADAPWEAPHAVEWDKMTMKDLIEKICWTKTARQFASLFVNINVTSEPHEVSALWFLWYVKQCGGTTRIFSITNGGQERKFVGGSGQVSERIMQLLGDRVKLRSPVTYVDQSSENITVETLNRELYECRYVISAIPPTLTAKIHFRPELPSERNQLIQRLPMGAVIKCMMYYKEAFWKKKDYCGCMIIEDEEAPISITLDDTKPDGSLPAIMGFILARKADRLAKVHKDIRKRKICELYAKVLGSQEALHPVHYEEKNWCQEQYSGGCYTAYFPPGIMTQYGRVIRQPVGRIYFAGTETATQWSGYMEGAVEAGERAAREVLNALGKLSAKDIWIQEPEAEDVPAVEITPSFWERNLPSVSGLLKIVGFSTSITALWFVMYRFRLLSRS
Briefly: Inhibition of bovine brain mitochondria MAOA. In outline:
(§1)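 Beef brain mitochondria isolated per Basford, 6 mg/mL, in 0.25 M potassium phosphate pH 7.4. Preincubation 30 min at 38 °C with 0.5 µM L-deprenyl (MAO-A) or 0.05 µM clorgyline (MAO-B). Inhibitor in DMSO, […]. Kynuramine at four final levels, 5 µM–0.1 mM, 30 min at 38 °C. Perchloric acid stop, fluorimetric read. Ki from Dixon plots; ≥3 experiments in duplicate.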

The species entered for assay [2] is Bos taurus. As to the kind of experiment: Selectivity index, ratio of Ki for MAOB to Ki for MAOA in bovine brain mitochondria. In outline:
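SI computed as Ki(MAO-B)/Ki(MAO-A). Both Ki values are from the fluorimetric kynuramine assay on bovine brain mitochondria, with isoforms isolated by L-deprenyl or clorgyline preincubation. Ki from Dixon plots; means of at least three experiments.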

Assay [3] is filed under the species Bos taurus. Briefly: Selectivity index, ratio of Ki for MAOA to Ki for MAOB in bovine brain mitochondria.
The target of assay [4] is T2, Amine oxidase [flavin-containing] B (Bos taurus, UniProt P56560).
T2 sequence (P56560 whole entry): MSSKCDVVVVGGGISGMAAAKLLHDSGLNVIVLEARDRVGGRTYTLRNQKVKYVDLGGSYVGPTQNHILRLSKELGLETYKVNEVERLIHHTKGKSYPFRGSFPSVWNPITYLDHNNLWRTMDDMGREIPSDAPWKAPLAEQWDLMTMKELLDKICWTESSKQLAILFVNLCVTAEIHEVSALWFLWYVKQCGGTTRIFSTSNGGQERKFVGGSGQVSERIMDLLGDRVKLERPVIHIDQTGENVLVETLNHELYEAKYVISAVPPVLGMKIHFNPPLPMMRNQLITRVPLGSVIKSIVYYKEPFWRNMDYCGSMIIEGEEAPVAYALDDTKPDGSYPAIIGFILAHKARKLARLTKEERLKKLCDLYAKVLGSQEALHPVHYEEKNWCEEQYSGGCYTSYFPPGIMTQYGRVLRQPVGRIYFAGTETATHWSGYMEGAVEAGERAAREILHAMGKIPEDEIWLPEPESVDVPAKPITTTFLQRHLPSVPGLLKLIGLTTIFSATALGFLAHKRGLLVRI
As to the kind of experiment: Inhibition of bovine brain mitochondria MAOB. In outline:
as §1

As usually defined, the Ki is the equilibrium dissociation constant of an inhibitor or competing ligand from its target. Lower therefore signals higher affinity.

As to `Cc1ccc(C2=NN(C(N)=S)C(c3ccc(Cl)cc3)C2)cc1` (stereo unspecified), the figures for the Ki in assay [1] and in assay [4] were 31 nM and 1.5 nM, respectively. For the same compound, the figures for the Ratio Ki in the assay filed under Bos taurus [2] and in the assay listed under Bos taurus [3] were 0.05 and 20.7, respectively.

As to `Cc1ccc(C2=NN(C(N)=S)[C@H](c3ccc(Cl)cc3)C2)cc1`, the Ki in assay [1] came to 50 nM; in assay [4], 1 nM. Further, the Ratio Ki in the assay filed under Bos taurus [2] is 0.02; in the assay listed under Bos taurus [3], 50.

Turning to `NC(=S)N1N=C(c2ccc(F)cc2)CC1c1ccc(Cl)cc1` (stereo unspecified), the results for the inhibitory constant (Ki) in assay [1] and in assay [4] were 6 nM and 1000 nM, respectively. For the same compound, the Ratio Ki in the assay filed under Bos taurus [2] came to 166; in the assay listed under Bos taurus [3], 0.006.

Regarding `Cc1ccc(C2=NN(C(N)=S)C(c3ccco3)C2)cc1` (stereo unspecified), the Ki in assay [1] is 4 nM; in assay [4] it was 170 nM. The Ratio Ki in the assay filed under Bos taurus [2] amounted to 42.5; in the assay listed under Bos taurus [3], 0.02.

As to `Cc1ccc(C2=NN(C(N)=S)[C@@H](c3ccc(Cl)cc3)C2)cc1`, the Ki in assay [1] was found to be 13 nM; in assay [4], 2.7 nM. Besides, the Ratio Ki amounted to 0.2 in the assay listed under Bos taurus [2] and 4.8 in the assay filed under Bos taurus [3].

On to `NC(=S)N1N=C(c2cccs2)CC1c1ccco1` (stereo unspecified), for which the Ki in assay [1] amounted to 50 nM; in assay [4], 20 nM. The Ratio Ki was 0.4 in the assay listed under Bos taurus [2] and 2.5 in the assay filed under Bos taurus [3].

With `NC(=S)N1N=C(c2cccs2)CC1c1ccc(Cl)cc1` (stereo unspecified), the Ki came out at 41 nM in assay [1] and 6 nM in assay [4]. Further, the Ratio Ki came out at 0.14 in the assay filed under Bos taurus [2] and 6.8 in the assay filed under Bos taurus [3].

Consider `NC(=S)N1N=C(c2ccc(F)cc2)C[C@H]1c1ccc(Cl)cc1`, for which the Ki in assay [1] amounted to 5 nM; in assay [4], 2400 nM. Further, the values for the Ratio Ki in the assay listed under Bos taurus [2] and in the assay listed under Bos taurus [3] were 480 and 0.002, respectively.

For `NC(=S)N1N=C(c2ccc(F)cc2)C[C@@H]1c1ccc(Cl)cc1`, the results for the Ki in assay [1] and in assay [4] were 12 nM and 1400 nM, respectively. Further, the values for the Ratio Ki in the assay listed under Bos taurus [2] and in the assay listed under Bos taurus [3] were 116 and 0.008, respectively.

Consider `Cc1ccc(C2=NN(C(N)=S)C(c3ccc(C)cc3)C2)cc1` (stereo unspecified), for which the Ki was 6 nM in assay [1] and 10 nM in assay [4]. In addition, the Ratio Ki in the assay filed under Bos taurus [2] is 1.6; in the assay filed under Bos taurus [3], 0.6.

As for `Cc1ccc(C2CC(c3cccs3)=NN2C(N)=S)cc1` (stereo unspecified), the Ki in assay [1] stood at 50 nM; in assay [4], 10 nM. The Ratio Ki was found to be 0.2 in the assay filed under Bos taurus [2] and 5 in the assay filed under Bos taurus [3].

As to `NC(=S)N1N=C(c2cccs2)CC1c1cccs1` (stereo unspecified), the inhibition constant (Ki) in assay [1] is 27 nM; in assay [4], 50 nM. The Ratio Ki in the assay listed under Bos taurus [2] came out at 1.85; in the assay listed under Bos taurus [3] it was 0.54.

Regarding `Cc1ccc(C2CC(c3ccc(F)cc3)=NN2C(N)=S)cc1` (stereo unspecified), the Ki in assay [1] came out at 7 nM; in assay [4] it was 50 nM. The Ratio Ki in the assay filed under Bos taurus [2] is 7.1; in the assay listed under Bos taurus [3], 0.14.

For the compound `NC(=S)N1N=C(c2ccc(F)cc2)CC1c1ccco1` (stereo unspecified), the Ki in assay [1] was 8 nM; in assay [4], 370 nM. Further, the Ratio Ki is 46.2 in the assay filed under Bos taurus [2] and 0.021 in the assay filed under Bos taurus [3].

Source of the values: ChEMBL document CHEMBL1139465, “Synthesis, molecular modeling studies, and selective inhibitory activity against monoamine oxidase of 1-thiocarbamoyl-3,5-diaryl-4,5-dihydro-(1H)- pyrazole derivatives” (J Med Chem, 2005).
